# CHOP inhibitor: CHOP inhibition in unfolded protein response; CHO-K1 CHOP-promoter luciferase, tunicamycin-induced, 15-18 h; inhibition, % at 10 µM; 220,000 compounds, 3.8% hits; AID 2732;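 active = compounds that reduced the stress-induced luciferase reporter signal by more than about 70% of percent inhibition, limit read from the data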
# Bfl-1 A1 inh: inhibitors of the anti-apoptotic protein A1, read as caspase activation; MEF A1-2A-BIM cells, Caspase-Glo 3/7 luminescence, 3 h; percent of clofoctol response, vehicle zero; caspase activation, % (no concentration beside the values); 330,000 compounds, 0.066% hits; AID 2462;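 active = over half of replicate activation scores above 10%, or exactly half above 10 with the replicate mean above 10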
# UPR XBP1 act: adaptive UPR (XBP1) activation | CHO-XBP1 luciferase reporter, IRE1-XBP1 UPR activation, luminescence; percent of tunicamycin response, DMSO as zero | activation, % at 20 µM | 330,000 compounds, 0.33% hits | AID 463104;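 active = versus positive control, 20 µM dose yields 30% or more activation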
#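 Assay system: CHO-XBP1 luciferase reporter cells; Schedule: 6 h treatment, 37 °C; Detection: glow luminescence from Steady-Glo reagent; Benchmarks: high control tunicamycin 10 µg/mL final, low control DMSO vehicle only.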
# CHOP UPR activ: activators of apoptotic arm of unfolded protein response (CHOP) | AID 449763 | 330,000 compounds, 0.34% hits | CHO-CHOP luciferase reporter, UPR activation, luminescence; percent of tunicamycin response over DMSO baseline | activation, % at 10 µM;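 active = at 10 µM dose, activation of 40% or more, normalized to positive control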
#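 System: CHO-CHOP luciferase reporter cell line | Buffer or medium: F12 medium containing 10% fetal bovine serum | Doses: One dose, 10 µM in 0.5% DMSO | Times: 6 h compound exposure at 37 °C after overnight seeding | Signal: Luciferase luminescence | Read-out: % activation vs tunicamycin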
# Hits are given with their value; 0 = inactive; - = not tested or not shown. Shown is part of a subset that was picked to be rich in hits.
SMILES,CHOP inhibitor,Bfl-1 A1 inh,UPR XBP1 act,CHOP UPR activ
COc1ccc(C)cc1-n1nnnc1SCC(=O)Nc1cccnc1Cl,0,0,0,0
Cc1ccc2[nH]c(=O)c(-c3nc4cc(C)ccn4c3NCc3ccco3)cc2c1,93,0,0,0
Cc1cccc(Oc2cnn(C(C)(C)C)c(=O)c2Cl)c1,71,0,0,0
O=C(CC1CC2CCC1C2)N1CCN(S(=O)(=O)c2ccccc2C(F)(F)F)CC1 (stereo not drawn),-,8.6,0,0
COc1ccc(-c2csc(NC(=O)c3ccccc3NS(=O)(=O)c3ccc(F)c(F)c3)n2)cc1,79.2,0,0,0
O=c1c2cc(Cl)ccc2nc(-c2ccc(Cl)c(Cl)c2)n1O,102.3,0,0,0
CCCCCCC(=O)N/N=C/c1ccc(Br)cc1,93.0,0,0,0
C=CCO/N=C(/C)c1c(O)c(CC)c(-c2ccccc2)n(-c2ccccc2)c1=O,72,0,0,0
CC(C)c1ccc(NC(=O)c2cc(S(=O)(=O)NCC3COc4ccccc4O3)ccc2F)cc1 (stereo not drawn),81.0,0,0,0
CC(C)(C)OC(=O)N1CCCC(C(=O)Nc2cccc(C(=O)N3CCCC3)c2)C1 (stereo not drawn),-,0,0,0
COc1c(C(=O)Nc2ccc(CN3CCOCC3)cc2)cc2ccccc2c1Br,-,0,0,0
Oc1c(CN2CCN(c3ccccc3)CC2)cc(Br)c2cccnc12,89.1,0,-,-
CCN1C(=O)C(=O)c2cc(C)ccc21,-,0,0,0
C=CCn1c(C(CC)CC(C)(C)O)n[nH]c1=S (stereo not drawn),0,0,0,0
CC(=O)NC(CC(=O)OCc1ccc([N+](=O)[O-])cc1)c1ccccc1 (stereo not drawn),-,0,0,0
Cc1cc(C)n(-c2nc(NCC3CCCO3)c3c4c(sc3n2)COC(C)(C)C4)n1 (stereo not drawn),95,0,0,0
COc1ccc(OC)c(C2C(C(C)=O)=C(O)C(=O)N2Cc2cccnc2)c1 (stereo not drawn),0,5.2,0,0
Cc1ccc(S(=O)(=O)NC2CCCCCCC2)cc1,-,0,0,0
CC1=C(C(=O)OC(C)C)C(c2cccc(F)c2)N2C(=O)C(C)SC2=N1 (stereo not drawn),73.9,0,0,0
CC(=O)NC1=NC(=O)/C(=C/c2cn(C(C)=O)nc2-c2ccccc2)S1,72.6,0,0,0
Cc1ccc(CSC(Nc2ccc(F)cc2)=C(C#N)C#N)cc1,76,0,0,0
NC(=S)n1[nH]c(-c2ccc([N+](=O)[O-])cc2)c(N=Nc2ccccc2[N+](=O)[O-])c1=O,85,-,-,-
O=C(CSc1nnc(COc2ccccc2Cl)o1)NC(=O)NC1CCCC1,79,0,0,0
Cc1ccc2nc(-c3ccccc3)c(CC(=O)O)c(C(=O)O)c2c1,0,0,0,0
S=c1[nH]nc(CSc2nc3ccccc3s2)n1C1CCCCC1,87.4,0,0,0
SMILES,CHOP inhibitor,Bfl-1 A1 inh,UPR XBP1 act,CHOP UPR activ
Cc1nc2[nH]c(=O)c3c(n2n1)NC1=C(C(=O)CC(C)(C)C1)C3c1ccc(F)cc1 (stereo not drawn),0,0,0,0
O=C1CC(c2ccc(Cl)cc2)n2nc(N3C(=O)c4ccccc4C3=O)nc2N1 (stereo not drawn),0,0,0,0
O=C(CSc1nnc(COc2ccc(Cl)cc2)o1)OC1CCCCC1,74,0,0,0
Cc1cc(C)n2c(SCC(=O)Nc3ncc(C(F)(F)F)cc3Cl)nnc2n1,0,0,0,0
Cc1ccc2c(c1)N(CCC(=O)NCc1cccs1)C(=O)C(C)O2 (stereo not drawn),74,0,0,0
Cc1ccc(-n2nnnc2SC(C(=O)c2c[nH]c3ccccc23)c2ccccc2)cc1 (stereo not drawn),72,0,0,0
CC(C)Oc1ccc(C(=O)Nc2ccc(N3CCCC3)cc2)cc1,73,0,0,0
O=C1CC(c2cccc(Cl)c2)c2cc3c(cc2N1)CCC3 (stereo not drawn),86,0,0,0
O=C(CN1CC[n+]2c(-c3cccs3)csc21)c1ccc(Br)cc1,0,0,0,0
Cc1ccc(OC(C)C(=O)Nc2ccc3c(c2)n(C)c(=O)n3C)c(C)c1 (stereo not drawn),-,0,0,0
CCc1ccc(N(CC(=O)N2CCN(Cc3ccccc3)CC2)S(C)(=O)=O)cc1,-,0,0,0
COc1ccc(CC(=O)Nc2ccc(-c3nnc(-c4ccccc4)o3)cc2)cc1OC,74,-,0,0
Cc1nn(-c2nc(-c3ccco3)cc(C(F)(F)F)n2)c(C)c1Br,73,0,0,0
O=S(=O)(N/N=C\c1cn(-c2ccccc2)nc1-c1ccccc1)c1ccccc1,96,0,0,0
CC(C)c1ccccc1NC(=O)Cn1c(-c2ccccc2Cl)nc2ccccc21,0,0,0,0
Cc1ccc(Cn2ncc3c(N4CCN(Cc5ccc(Cl)cc5)CC4)ncnc32)cc1,79,0,0,0
CCCCOC(=O)Nc1ccc(C(=O)OCCC)cc1,86,0,0,0
Brc1ccc2[nH]c3c(N4CCc5ccccc5C4)ncnc3c2c1,0,0,0,0
CCCCCc1nc2c(C#N)c(-c3ccc(Cl)cc3)ccn2n1,92,0,0,0
CCN(CC)C(=O)c1sc(NC(=O)c2cccnc2)c(C(=O)OC)c1C,0,0,0,0
Clc1ccc(/C=N/NC(=Nc2ccccc2)c2ccccn2)c(Cl)c1,81,0,0,0
Cc1ccc(CSc2nc3c(c(=O)[nH]c(=O)n3C)n2CCC(C)C)cc1,106.0,0,0,0
Cc1ccc(S(=O)(=O)N2[C@@H](c3cccc(Cl)c3)C(C(=O)O)=CC[C@H]2c2ccc(Cl)cc2)cc1,-,0,0,0
CCOc1ccccc1NC(=O)c1cc(C(=O)c2cc(Br)ccc2O)coc1=N,72.1,0,0,0
Cc1ccc(Cn2nnc3c(=O)[nH]c(C4CCCN(S(=O)(=O)c5ccccc5)C4)nc32)cc1 (stereo not drawn),0,0,0,0
SMILES,CHOP inhibitor,Bfl-1 A1 inh,UPR XBP1 act,CHOP UPR activ
O=C(COc1ccc2c3c(c(=O)oc2c1)CCC3)N1CCN(c2ccccc2)CC1,-,0,0,0
O=[N+]([O-])c1ccc(NCCCNS(=O)(=O)c2ccc(Cl)cc2)c(Cl)c1,82,0,0,0
Cc1ccc(C)c(NC(=O)CN(C)C(=O)[C@@H](NC(=O)c2ccc(C(C)(C)C)cc2)C(C)C)c1,83,0,0,0
Cc1cc(C)cc(Nc2cc(=O)n(C3CCCCC3)c(=O)[nH]2)c1,87,0,0,0
O=C1CCCc2ccccc2N1Cc1ccc(Cl)cc1Cl,0,0,0,0
CCn1c(CC(=O)Nc2ccc(C)c(Cl)c2)nnc1SCc1ccc(Cl)c(Cl)c1,0,0,0,0
CCc1nc(Nc2ccc(OC)c(OC)c2)c2nnn(Cc3ccccc3Cl)c2n1,91.0,0,0,0
S=c1[nH]nc(C23CC4CC(CC(C4)C2)C3)n1Cc1ccco1,0,0,0,0
COc1ccc(NC(=O)c2cc([N+](=O)[O-])ccc2O)cc1,75,0,0,0
CC(OC(=O)CCN1C(=O)c2cccc([N+](=O)[O-])c2C1=O)C(=O)Nc1cc(Cl)cc(Cl)c1 (stereo not drawn),82,0,0,0
CN1C(=O)CSC1=NC12CC3CC(CC(C3)C1)C2,73,0,0,0
O=C(CSc1nnc(CNc2ccc(F)cc2)o1)OC1CCCCC1,0,0,0,0
O=C(N/N=C1\CC(c2ccccc2)Oc2ccccc21)c1ccc(O)cc1 (stereo not drawn),-,0,0,0
Cc1ccc(Cn2ncc3c(N4CCN(c5ccc(C)cc5)CC4)ncnc32)cc1,0,0,0,0
Cc1cc(C)cc(N2C(=O)CSC2c2cccs2)c1 (stereo not drawn),0,0,0,0
